Calls of active or inactive are those of the source.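 The calls were made as follows, unless noted: active = fluorescence slope higher than the sample average by over 3 SD (cut at about -0.22 in these data, passing the limit was not always enough); inactive = the rest.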
Assays:
[1] = inhibitors of TNFa-induced NFkB p65 translocation, primary screen, imaging, HUVEC, MLSMR starter and 10KST1 sets (AID 438;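 active = inhibition above 20% together with a positive visual image hit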;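 also: compound added about 3h40 before a 20 min TNFalpha stimulation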;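 as to inhibition: signal is the nuclear over cytoplasmic p65 intensity ratio per well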); details: HUVEC TNFa-induced p65 nuclear translocation; cell count: measured here: nuclei count (cytotoxicity indicator), at 2.08 µM; inhibition: at 2 µM, stronger effect = higher value, 0% TNFa-plus-vehicle, 100% no-TNFa wells
[2] = inhibitors of mutant huntingtin aggregation, primary screen, imaging, exon1htt(103Q)mCFP cells, high-content imaging (AID 483;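 active = visual image review flags a hit and inhibition of aggregation exceeds 20%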;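 also: compound exposure lasted 3 days before fixation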;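 as to nuclei count: percent of the per-plate median nuclei count of sample wells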); details: exon1htt(103Q)mCFP cell line, aggregate imaging, at 2 µM; inhibition of aggregation: stronger effect = higher value; nuclei count: measured here: cell count, toxicity
[3] = inhibitors of E-selectin induction by TNFa, primary screen, imaging, HUVEC, immunofluorescence, MLSMR starter and 10KST1 sets (AID 487;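 active = visually confirmed hit in the image check and inhibition above 20%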;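 as to inhibition: signal is fraction of cell area covered by stained E-selectin grains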;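 as to nuclei count: 100% = median nuclei count of all wells on the same plate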); details: HUVEC TNFalpha-induced E-selectin immunofluorescence imaging, at 2 µM; inhibition: stronger effect = higher value; nuclei count: measured here: cell number, toxicity
[4] = molecular target: Voltage-gated potassium channel subunit beta-2 (Rattus norvegicus) (UniProt P62483); assay: KvBeta enzyme negative modulators, primary screen, biochemical, NADPH fluorescence (AID 622); details: recombinant KvBeta, 4-cyanobenzaldehyde reduction, at 10 µM, stronger effect = higher value;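 also: slope of raw intensity against log time taken from 70 to 1610 s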
Chain of Voltage-gated potassium channel subunit beta-2 (Rattus norvegicus) (P62483 whole entry, looked up): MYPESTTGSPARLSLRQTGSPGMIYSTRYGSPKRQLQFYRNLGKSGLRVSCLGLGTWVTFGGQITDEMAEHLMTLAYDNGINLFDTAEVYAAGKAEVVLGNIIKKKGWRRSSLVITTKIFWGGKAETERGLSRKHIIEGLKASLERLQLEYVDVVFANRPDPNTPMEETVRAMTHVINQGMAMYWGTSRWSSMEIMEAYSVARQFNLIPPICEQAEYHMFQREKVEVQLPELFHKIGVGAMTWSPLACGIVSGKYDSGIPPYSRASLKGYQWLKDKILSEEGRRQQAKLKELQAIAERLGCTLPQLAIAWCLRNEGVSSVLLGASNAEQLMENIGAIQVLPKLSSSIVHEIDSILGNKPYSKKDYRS

[5] = molecular target: Voltage-gated potassium channel subunit beta-2 (Rattus norvegicus) (UniProt P62483); assay: KvBeta positive modulators, primary screen, biochemical, NADPH fluorescence (AID 623;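 active = NADPH fluorescence slope more negative than the mean of all samples by about 3 SD, 99.7% confidence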;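 also: fluorescence intensity change per second fitted from 20 to 320 s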); details: Recombinant KvBeta, NADPH fluorescence decrease slope, 10 min; at 10 µM; stronger effect = lower value
[6] = molecular target: Muscarinic acetylcholine receptor M4 (Homo sapiens) (UniProt P08173); assay: compounds altering M4/GIRK thallium flux, either direction, primary screen, M4 allosteric agonist project, cell-based, HEK293 M4/GIRK, BTC-AM (AID 625;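 active = fluorescence slope after compound addition differing from the mean of all tested samples at 99.7% confidence, mostly higher but some lower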;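 also: thallium influx through GIRK channels coupled to M4 in HEK293 cells with BTC-AM dye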); details: at 10 µM, actives lie on both sides
Chain of Muscarinic acetylcholine receptor M4 (Homo sapiens) (P08173 whole entry, looked up): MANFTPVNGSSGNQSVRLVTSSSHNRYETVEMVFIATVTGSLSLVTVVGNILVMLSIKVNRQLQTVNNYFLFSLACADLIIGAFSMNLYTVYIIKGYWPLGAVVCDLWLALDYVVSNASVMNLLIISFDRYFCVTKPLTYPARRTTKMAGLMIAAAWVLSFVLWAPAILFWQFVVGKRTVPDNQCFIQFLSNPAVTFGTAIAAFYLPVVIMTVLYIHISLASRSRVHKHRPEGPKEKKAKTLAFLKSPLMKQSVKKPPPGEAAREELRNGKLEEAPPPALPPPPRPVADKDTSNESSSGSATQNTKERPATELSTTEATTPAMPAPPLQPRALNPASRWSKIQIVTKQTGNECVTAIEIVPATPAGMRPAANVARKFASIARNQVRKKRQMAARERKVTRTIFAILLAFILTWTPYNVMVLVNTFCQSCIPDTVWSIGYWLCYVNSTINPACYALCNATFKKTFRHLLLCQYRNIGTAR
Outline: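 assay system = HEK293 cells with M4 receptor and GIRK channels | medium = pH 7.3 thallium assay buffer | doses = 10 µM final, single point | timing = cells overnight at 37 °C, BTC-AM loading 1 h, reads 2 min total | signal = BTC-AM fluorescence, 1 Hz kinetic reads | read-out = post-addition slope, 15–24 s, of baseline-normalized fluorescence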

[7] = inhibitors of Sendai virus-induced IRF3 signaling, primary screen, TLR/RLR signaling modifier project, cell-based, Sendai virus stimulus, luciferase, 10K MLSCN set (AID 602276;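 active = inhibition at or above 50% at 10 µM; inactive = inhibition below 50%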;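 also: firefly luciferase from ISG56 promoter only with Renilla not read in this screen; 0% = Sendai virus plus DMSO and 100% = medium plus DMSO without virus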); details: HEK293 RL24 IRF3 luciferase reporter, at 10 µM, stronger effect = higher value
[8] = inhibitors of poly I:C-induced TLR3 signaling, primary screen, cell-based, poly I:C stimulus, luciferase, 10K MLSCN set (AID 602277;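 active = inhibition of the reporter signal at or above 50%; inactive = inhibition below 50%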); details: HEK293-TLR3 RL24 IRF3 luciferase reporter, at 10 µM, stronger effect = higher value

| Structure (SMILES) | cell count [1] | inhibition [1] | inhibition of aggregation [2] | nuclei count [2] [%] | inhibition [3] | nuclei count [3] [%] | fluorescence slope [4] | NADPH fluorescence slope [5] | fluorescence slope [6] | inhibition [7] | inhibition [8] |
| --- | --- | --- | --- | --- | --- | --- | --- | --- | --- | --- | --- |
| CC1=C(C#N)C(c2ccc3ncccc3c2)C(C#N)=C(C)N1 | 641 | 1.7% (inactive) | -43.5% (inactive) | 130 | -66.3% (inactive) | 110 | -0.44 (inactive) | 1.3e-05 (inactive) | 0.0045 (inactive) | 5.74% (inactive) | 5.72% (inactive) |
| CCn1c(=O)cc(SCC(=O)N2CCN(C3CCCCC3)CC2)c2ccccc21 | 417 | -5.2% (inactive) | -6.7% (inactive) | 131 | -69.8% (inactive) | 108 | -0.565 (inactive) | 1.7e-06 (inactive) | 0.0055 (inactive) | 8.4% (inactive) | 65.5% (active) |
| c1cncc(-c2nnc(-c3ccco3)o2)c1 | 383 | -1.1% (inactive) | -27% (inactive) | 116 | 3.9% (inactive) | 95.6 | -0.532 (inactive) | -1.2e-05 (inactive) | 0.00567 (inactive) | -1.51% (inactive) | -11.7% (inactive) |
| CN1CCN(CCCNC(=O)C2CC(=O)N(C3CCCCC3)C2)CC1 (stereo not drawn) | 259 | -1.7% (inactive) | 2.4% (inactive) | 98 | 15.5% (inactive) | 89.4 | -0.548 (inactive) | -4.3e-05 (inactive) | 0.00645 (inactive) | 14.4% (inactive) | 13.7% (inactive) |
| COc1cc2c(OC)cccc2cc1C(=O)O | 383 | -1.9% (inactive) | -13.5% (inactive) | 102 | -12.2% (inactive) | 92.7 | -0.429 (inactive) | -5.9e-06 (inactive) | 0.0045 (inactive) | 18.2% (inactive) | 8.81% (inactive) |
| CCc1nnc(NC(=O)c2cccc(C(=O)Nc3nnc(CC)s3)n2)s1 | 700 | -23.3% (inactive) | 13.6% (inactive) | 120 | -18.7% (inactive) | 107 | -0.398 (inactive) | -3.4e-05 (inactive) | 0.00556 (inactive) | -5.37% (inactive) | -13.7% (inactive) |
| CCC1CCCCN1S(=O)(=O)c1ccc(C(=O)Nc2nnc(-c3cccs3)o2)cc1 (stereo not drawn) | 404 | 5.3% (inactive) | 8.5% (inactive) | 97 | -211% (inactive) | 111 | -0.486 (inactive) | -0.000271 (inactive) | 0.0055 (inactive) | 10.8% (inactive) | 16.6% (inactive) |
| CCCn1c2ccccc2c2nnc(SCC(=O)OCC)nc21 | 412 | -1.5% (inactive) | -3% (inactive) | 124 | 14.6% (inactive) | 104 | -0.536 (inactive) | -7.3e-05 (inactive) | 0.00386 (inactive) | 17.9% (inactive) | 25% (inactive) |
| Cn1c(=O)c(C(=S)NC(=O)C2CC2)c(N)n(Cc2ccccc2)c1=O | 381 | -8% (inactive) | 14.6% (inactive) | 111 | -77.3% (inactive) | 141 | -0.48 (inactive) | -3.3e-05 (inactive) | 0.00619 (inactive) | 10.8% (inactive) | 14.5% (inactive) |
| CC1=C(C#N)C(c2ccoc2)C(C(=O)OCc2ccccc2)=C(N)S1 (stereo not drawn) | 482 | 1% (inactive) | -13.3% (inactive) | 84.8 | -90% (inactive) | 102 | -0.524 (inactive) | -0.000129 (inactive) | 0.0045 (inactive) | 9.67% (inactive) | 11.7% (inactive) |
| O=C(NCc1ccco1)c1noc2c1CCCCC2 | 245 | 1.3% (inactive) | 1.9% (inactive) | 103 | -32.5% (inactive) | 117 | -0.549 (inactive) | -2.4e-05 (inactive) | 0.00608 (inactive) | -4% (inactive) | -51.6% (inactive) |
| COc1cc(C2C3=C(CC(C)(C)CC3=O)Nc3c2c(=O)[nH]c(=O)n3Cc2ccccc2)ccc1O (stereo not drawn) | 271 | 15% (inactive) | -4.8% (inactive) | 104 | -45.4% (inactive) | 114 | -0.463 (inactive) | -8e-05 (inactive) | 0.00547 (inactive) | 9.34% (inactive) | 5.06% (inactive) |
| CC1(C)Cc2c(sc3ncnc(N)c23)CO1 | 545 | -14.9% (inactive) | 5.4% (inactive) | 114 | -122% (inactive) | 108 | -0.384 (inactive) | -2.5e-05 (inactive) | 0.00833 (inactive) | 15.3% (inactive) | 16.7% (inactive) |

Reference: PubChem BioAssay
